Results gathered from unrelated publications.
Protocols differ between the studies behind these lines.
Organism: Mycolicibacterium smegmatis
Read-out: microbial growth

Structure (SMILES)	assay	system	setting	endpoint	result
Cc1nc2sc3ccccc3n2c1C(=O)N1CCN(CCn2cc(-c3ccc(C(C)(C)C)cc3)nn2)CC1			72 h	IC50	34.6 µM
Cc1cc(N)c2ccccc2[n+]1CCCCCCCCCC[n+]1c(C)cc(N)c2ccccc21	disc diffusion		50 µg/disc	inhibition zone	18 mm
O=C(O)CCCCCC1NC(=O)CS1 (racemic)		MC^2155		MIC90	10 µM
Cc1nc2sc3ccccc3n2c1C(=O)N1CCN(Cc2cn(-c3cccc([N+](=O)[O-])c3)nn2)CC1			72 h	IC50	44.1 µM
CCCCOc1ccc(-c2c[nH]c(N)n2)cc1		ATCC700084 MC^2155	48 h	MIC	> 200 µM
NC1C2CC3CC(C2)CC1C3 (stereo not drawn)			48 h	IC50	> 500 µM
NNC(=O)c1ccncc1	resazurin	MC^2155	24 h	MIC	5 µg/mL
CC(C)=CCC/C(C)=C/CNCCNC1C2CC3CC(C2)CC1C3 (stereo not drawn)			48 h	IC50	2.5 µM
COCCOc1ccc(-c2c[nH]c(N)n2)cc1		ATCC700084 MC^2155	48 h	MIC	> 200 µM
Cc1nc2sc3ccccc3n2c1C(=O)N1CCN(Cc2cn(-c3cccc(Cl)c3)nn2)CC1			72 h	IC50	52.7 µM
CCCc1ccc(-c2c[nH]c(N)n2)cc1		ATCC700084 MC^2155	48 h	MIC	200 µM
O=C(N/N=C/c1ccc([N+](=O)[O-])o1)c1ccc(O)cc1		ATCC14468		MIC90	> 1000 µg/mL
